# Test results taken from article PMC10610910 (Science Advances, 2023).
# Entries after “also recorded” stand apart in the source; their conditions may differ. No end group written: not given here.
# T1: HSF2BP (Homo sapiens, UniProt O75031)
# T1 sequence (O75031 1-334): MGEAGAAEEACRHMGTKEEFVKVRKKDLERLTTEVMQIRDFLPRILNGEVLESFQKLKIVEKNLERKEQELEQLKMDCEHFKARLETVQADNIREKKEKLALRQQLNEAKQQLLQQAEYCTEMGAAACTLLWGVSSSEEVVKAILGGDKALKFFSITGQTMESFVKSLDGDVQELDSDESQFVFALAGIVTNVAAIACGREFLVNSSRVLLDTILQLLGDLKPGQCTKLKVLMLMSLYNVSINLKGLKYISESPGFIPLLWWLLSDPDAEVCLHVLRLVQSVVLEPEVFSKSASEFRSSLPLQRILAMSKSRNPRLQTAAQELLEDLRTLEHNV
# T2: HSF2BP helix α1 (Homo sapiens, UniProt O75031)
# T2 sequence (O75031 19-50 limits assumed): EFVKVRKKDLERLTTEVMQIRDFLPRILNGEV
# T3: HSF2BP + BRCA2-HBD (Homo sapiens, UniProt O75031+P51587)
# T3 sequence (O75031 1-334): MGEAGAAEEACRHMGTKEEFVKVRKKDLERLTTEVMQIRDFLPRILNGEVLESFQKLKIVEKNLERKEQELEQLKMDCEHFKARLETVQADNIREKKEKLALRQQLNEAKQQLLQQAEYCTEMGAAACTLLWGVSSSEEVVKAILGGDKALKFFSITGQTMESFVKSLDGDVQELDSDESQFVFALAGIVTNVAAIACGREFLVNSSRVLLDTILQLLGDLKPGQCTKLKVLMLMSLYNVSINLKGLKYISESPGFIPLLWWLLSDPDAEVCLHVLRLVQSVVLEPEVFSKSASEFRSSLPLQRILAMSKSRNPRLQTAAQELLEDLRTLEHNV
# T3 sequence (P51587 2291-2342 C2332T partner limits assumed): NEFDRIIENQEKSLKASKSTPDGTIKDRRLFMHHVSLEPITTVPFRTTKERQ
# T4: HSF2BP + BRME1-M (Homo sapiens, UniProt O75031+Q0VDD7)
# T4 sequence (O75031 1-334): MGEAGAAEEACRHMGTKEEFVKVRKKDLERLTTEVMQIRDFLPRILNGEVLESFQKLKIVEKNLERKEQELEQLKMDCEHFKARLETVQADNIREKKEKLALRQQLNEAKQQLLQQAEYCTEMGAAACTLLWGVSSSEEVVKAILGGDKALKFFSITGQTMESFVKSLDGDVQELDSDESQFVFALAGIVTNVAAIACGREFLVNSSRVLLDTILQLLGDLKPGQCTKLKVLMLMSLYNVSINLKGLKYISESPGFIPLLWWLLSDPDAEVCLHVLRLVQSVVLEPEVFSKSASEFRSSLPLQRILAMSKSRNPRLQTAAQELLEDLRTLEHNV
# T4 sequence (Q0VDD7 602-641 partner limits assumed): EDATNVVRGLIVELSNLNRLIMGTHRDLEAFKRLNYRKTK
# B1: HSF2BP H80A-R84A (natural protein, human, UniProt O75031 1-334, looked up)
# chain: MGEAGAAEEACRHMGTKEEFVKVRKKDLERLTTEVMQIRDFLPRILNGEVLESFQKLKIVEKNLERKEQELEQLKMDCEAFKAALETVQADNIREKKEKLALRQQLNEAKQQLLQQAEYCTEMGAAACTLLWGVSSSEEVVKAILGGDKALKFFSITGQTMESFVKSLDGDVQELDSDESQFVFALAGIVTNVAAIACGREFLVNSSRVLLDTILQLLGDLKPGQCTKLKVLMLMSLYNVSINLKGLKYISESPGFIPLLWWLLSDPDAEVCLHVLRLVQSVVLEPEVFSKSASEFRSSLPLQRILAMSKSRNPRLQTAAQELLEDLRTLEHNV
# B2: C78A-C120S-C128A (protein, UniProt O75031 1-334, looked up, variant C78A C120S C128A)
# Heat shock factor 2-binding …: MGEAGAAEEACRHMGTKEEFVKVRKKDLERLTTEVMQIRDFLPRILNGEVLESFQKLKIVEKNLERKEQELEQLKMDAEHFKARLETVQADNIREKKEKLALRQQLNEAKQQLLQQAEYSTEMGAAAATLLWGVSSSEEVVKAILGGDKALKFFSITGQTMESFVKSLDGDVQELDSDESQFVFALAGIVTNVAAIACGREFLVNSSRVLLDTILQLLGDLKPGQCTKLKVLMLMSLYNVSINLKGLKYISESPGFIPLLWWLLSDPDAEVCLHVLRLVQSVVLEPEVFSKSASEFRSSLPLQRILAMSKSRNPRLQTAAQELLEDLRTLEHNV
# B3: BRME1: Flag-BRME1 stably produced in HeLa cells (protein, UniProt Q0VDD7 1-668, looked up)
# Break repair meiotic …: MTKRKKLRTSGEGLCPPKPLKNPRLGDFYGDPQSSMLGCLHHPEEPEGKLGPVPSTQQHGEEPGKAVSSSPDEETGSPCRLLRQPEKEPAPLPPSQNSFGRFVPQFAKSRKTVTRKEEMKDEDRGSGAFSLETIAESSAQSPGCQLLVETLGVPLQEATELGDPTQADSARPEQSSQSPVQAVPGSGDSQPDDPPDRGTGLSASQRASQDHLSEQGADDSKPETDRVPGDGGQKEHLPSIDSEGEKPDRGAPQEGGAQRTAGAGLPGGPQEEGDGVPCTPASAPTSGPAPGLGPASWCLEPGSVAQGSPDPQQTPSRMGREGEGTHSSLGCSSLGMVVIADLSTDPTELEERALEVAGPDGQASAISPASPRRKAADGGHRRALPGCTSLTGETTGESGEAGQDGKPPGDVLVGPTASLALAPGSGESMMGAGDSGHASPDTGPCVNQKQEPGPAQEEAELGGQNLERDLEGFRVSPQASVVLEHREIADDPLQEPGAQQGIPDTTSELAGQRDHLPHSADQGTWADSLAVELDFLLDSQIQDALDASDFEAPPEQLFPSGNKPGPCWPGPSSHANGDPVAVAKAQPRTFVGIQASEASRMEDATNVVRGLIVELSNLNRLIMGTHRDLEAFKRLNYRKTKLGGKAPLPYPSKGPGNIPRGDPPWREL
# modifications: Flag tag
# B4: armadillo domain: HSF2BP armadillo domain alone (E122-V334) (protein)
# chain: EMGAAACTLLWGVSSSEEVVKAILGGDKALKFFSITGQTMESFVKSLDGDVQELDSDESQFVFALAGIVTNVAAIACGREFLVNSSRVLLDTILQLLGDLKPGQCTKLKVLMLMSLYNVSINLKGLKYISESPGFIPLLWWLLSDPDAEVCLHVLRLVQSVVLEPEVFSKSASEFRSSLPLQRILAMSKSRNPRLQTAAQELLEDLRTLEHNV
# B5: BRCA2_2213–2342: BRCA2 fragment 2213–2342 (protein, UniProt P51587 2213-2342, looked up, fragment)
# chain: STYSKDSENYFETEAVEIAKAFMEDDELTDSKLPSHATHSLFTCPENEEMVLSNSRIGKRRGEPLILVGEPSIKRNLLNEFDRIIENQEKSLKASKSTPDGTIKDRRLFMHHVSLEPITCVPFRTTKERQ
# Legend:
# endogenous Xenopus BRCA2 = assay: BRCA2 degradation during interstrand crosslink repair in Xenopus egg extract; type: biochemical; settings: HSF2BP 0.45 μM, peptide 1.35 μM; 5 to 120 min
# HSF2BP [1] = target: T1, HSF2BP; assay: ITC, BRME1 peptides versus full-length HSF2BP; type: binding
# Outline: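 Full-length HSF2BP was His-tagged and bacterially expressed (IPTG, 20°C overnight), TEV-cleaved and SEC-purified. Synthetic BRME1 peptides: N, residues 578–601; M, 602–641; C, 649–668. In 25 mM tris pH 7.5, 250 mM NaCl, 5 mM β-mercaptoethanol at 293 and 303 K, 8–13 μM HSF2BP in the cell was titrated with 80–130 μM peptide. Injections of 10 μl every 210 s; first 2-μl injection discarded. Run in duplicate, fitted for stoichiometry, constants and thermodynamics.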
# HSF2BP helix α1 = target: T2, HSF2BP helix α1; assay: ITC, BRME1-M versus HSF2BP helix α1 peptide; type: binding
# [2] = tested on: HR intermediates (X-arc) of pICL in Xenopus egg extract; type: biochemical; settings: HSF2BP 0.45 μM, peptide 1.35 μM
# HSF2BP [3] = target: T1, HSF2BP; assay: Scanning force microscopy; type: physicochemical
# Outline: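 HSF2BP was diluted 10,000-fold to 12 nM in 25 mM tris-HCl pH 7.5, 250 mM NaCl, 5 mM β-mercaptoethanol. It was deposited for 30 s on freshly cleaved mica, rinsed with water, dried under filtered air, and imaged in air by SFM. Particle volume distributions were obtained by kernel density analysis.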
# [4] = tested on: complex formed by HSF2BP and BRCA2-HBD; assay: Negative-staining EM of ring-shaped HSF2BP-BRCA2-HBD complex; type: binding, human; settings: 2:1 mix of HSF2BP and BRCA2-HBD
# HSF2BP [5] = target: T1, HSF2BP; assay: Mass photometry; type: physicochemical; settings: 25-100 nM
# HSF2BP + BRCA2-HBD = target: T3, HSF2BP + BRCA2-HBD; assay: ITC, BRME1-M versus HSF2BP bound to BRCA2-HBD; type: binding; settings: 293 K
# [6] = tested on: interstrand crosslink repair (pICL) in Xenopus egg extract; assay: Cisplatin interstrand crosslink repair in Xenopus egg extract; type: biochemical; settings: HSF2BP 0.45 μM, peptide 1.35 μM
# [7] = target: HSF2BP bound to BRME1-M (complex formed beforehand) (human) (UniProt O75031); assay: ITC
# crystal structure = target: the molecule itself; assay: crystal structure
# SEC-MALS = target: the molecule itself; assay: SEC-MALS
# HeLa cells = type: cell-based, human; settings: HeLa stably producing the protein; MMC, cisplatin, talazoparib
# Outline: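 HeLa cells in DMEM with 10% fetal calf serum were stably co-transfected (PiggyBac) with GFP-HSF2BP and/or Flag-BRME1 variants, then selected with puromycin (1.5 μg/ml) and G418 (800 μg/ml) for 8 days; mixed populations were used. Seeded 100–1000 cells/well in technical duplicates, drugs added next day: MMC 2 h, cisplatin or talazoparib overnight. Coomassie-stained colonies counted on day 10.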
# HSF2BP + BRME1-M = target: T4, HSF2BP + BRME1-M; assay: ITC, BRCA2 fragments versus HSF2BP bound to BRME1-M; type: binding; settings: 293 K
# [8] = SFM on mica, in air, HSF2BP at 12 nM
molecule,measurement,setting,value
EDATNVVRGLVIELSNLNRLIMGTHRDLEAFKRLNYRKTK [BRME1-M],"effect on HSF2BP-induced BRCA2 degradation, in words",endogenous Xenopus BRCA2,completely abolished
same,ΔG,HSF2BP [1]; 293 K,-10.6 kcal/mol
same,ΔH,HSF2BP [1]; 293 K,-5.7 kcal/mol
same,─TΔS,HSF2BP [1]; 293 K,-4.90 kcal/mol
same,ΔG,HSF2BP [1]; 303 K,-10.7 kcal/mol
same,ΔH,HSF2BP [1]; 303 K,-8.2 kcal/mol
same,─TΔS,HSF2BP [1]; 303 K,-2.50 kcal/mol
same,ΔH,HSF2BP helix α1; 293 K,-1.2 kcal/mol
same,─TΔS,HSF2BP helix α1; 293 K,-9.00 kcal/mol
same,ΔH,HSF2BP helix α1; 303 K,-7.6 kcal/mol
same,─TΔS,HSF2BP helix α1; 303 K,-2.90 kcal/mol
same,"effect on HR repair intermediates, in words",[2],specifically suppressed the reduction in the formation of HR repair intermediates
same,"effect on HSF2BP-BRCA2-HBD oligomers, in words","HSF2BP [3]; SFM, HSF2BP:BRME1-M = 1:1",complete disappearance of the 24-nucleotide oligomer population
same,"effect on ring-shaped complexes, in words",[4],near-complete disappearance of the large ring-shape complexes
same,"effect on / state of HSF2BP oligomers, in words",HSF2BP [5],"the HSF2BP tetramer is dissociated into dimers; also recorded: disassembles the 24-nucleotide oligomer complexes, yielding to a mix between octamers, tetramers, and dimers; also recorded: caused disassembly of the ring-shaped complex and enrichment in double-octamers, octamers, and tetramers"
same,ΔG,HSF2BP + BRCA2-HBD; first of two lines,-10 kcal/mol
same,ΔH,HSF2BP + BRCA2-HBD; first of two lines,-4.4 kcal/mol
same,─TΔS,HSF2BP + BRCA2-HBD; first of two lines,-5.60 kcal/mol
same,ΔH,HSF2BP + BRCA2-HBD; second of two lines,-5.8 kcal/mol
same,─TΔS,HSF2BP + BRCA2-HBD; second of two lines,-4.40 kcal/mol
same,"effect on interstrand crosslink repair, in words",[6],reverted the inhibitory effect of HSF2BP on the interstrand crosslink repair reaction
BRCA2 fragment 2213–2342 (from UniProt P51587 2213-2342) (domain or fragment),dH,[7],-10.9 kcal/mol
"BRME1-C: synthetic peptide, human BRME1 residues 649 to 668 (PYPSKGPGNIPRGDPPWREL)","binding to HSF2BP, in words",HSF2BP [1]; 30°C,does not bind HSF2BP
same,"effect on HR repair intermediates, in words",[2],no such effect
same,"effect on interstrand crosslink repair, in words",[6],no such effect
"EFVKVRKKDLERLTTEVMQIRDFLPRILNGEV (peptide, UniProt O75031 19-50, looked up) [HSF2BP helix α1 peptide (residues 19 to 50)]",stoichiometry N,crystal structure,4
B1,stoichiometry N,SEC-MALS,8
same,"effect on cell resistance to DNA damage, in words",HeLa cells,compromised cell survival as HSF2BP wild type
B2,"effect on cell resistance to DNA damage, in words",HeLa cells,sensitized HeLa cells less than the wild-type protein
B3,"effect on cell resistance to DNA damage, in words",HeLa cells,cancels the disruptive effect of HSF2BP on cancer cell resistance to DNA damage; also recorded: no effect on the cell sensitivity to DNA damage; also recorded: completely abolished the sensitization induced by HSF2BP
B4,"particle volume, larger peak",HSF2BP [3]; [8],~90 nm^3
same,"particle volume, smaller peak",HSF2BP [3]; [8],~35 nm^3
B5,ΔH,HSF2BP + BRME1-M,-10.9 kcal/mol
same,─TΔS,HSF2BP + BRME1-M,-1.70 kcal/mol
same,Kd,"HSF2BP + BRME1-M; pH 7.5, 10 μM complex in cell, 55 to 60 μM BRCA2 fragment in syringe",7.8 nM
